pEC50, pIC50, pKi: −log10 of the molar value.

For experiment [1], the target named is T1, Mu-type opioid receptor (Homo sapiens, UniProt P35372). The experiment can be described thus: biochemical. The experiment is classed as cell-based, CHO.
Experiment [2] addresses T2, Kappa-type opioid receptor (Homo sapiens, UniProt P41145). Nature of the experiment: biochemical. The experiment is classed as cell-based, CHO.
Experiment [3] deals with T2, Kappa-type opioid receptor. Nature of the experiment: Functional activity at human kappa opioid receptor expressed CHO cells by [35S]GTPgammaS binding assay. It is filed as cell-based.
Experiment [4] concerns the target T1, Mu-type opioid receptor. The experiment can be described thus: Activity at human mu opioid receptor expressed in CHO cells by [35S]GTP-gamma-S binding assay. The experiment is classed as functional, cell-based.
For experiment [5], the target named is T1, Mu-type opioid receptor. The experiment can be described thus: Functional activity at human mu opioid receptor expressed in CHO cells by [35S]GTP-gamma-S binding assay. The experiment is classed as cell-based. An outline of the steps:
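Human µ receptor stably expressed in CHO cells; membranes at 7.5 µg protein/tube, incubated 60 min at 30 °C with 12 compound concentrations, 3 µM GDP and […] [35S]GTPγS in pH 7.4 Tris/MgCl2/NaCl/EGTA buffer. […] Antagonist mode used 200 nM DAMGO. At least 3 experiments in triplicate.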

Experiment [6] deals with Delta-type opioid receptor (Homo sapiens, UniProt P41143). Nature of the experiment: Displacement of [3H]naltrindole from human delta opioid receptor expressed in CHO cells. The experiment is classed as cell-based. In outline:
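Competition binding on membranes of CHO cells stably expressing human δ receptor, using [3H]naltrindole and 12 compound concentrations. Incubated 3 h at 25 °C in 50 mM Tris-HCl, pH 7.5.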

The target of experiment [7] is T2, Kappa-type opioid receptor. The experiment can be described thus: Activity at human kappa opioid receptor expressed in CHO cells by [35S]GTP-gamma-S binding assay. The experiment is classed as functional, cell-based.
Experiment [8] deals with T2, Kappa-type opioid receptor. The experiment can be described thus: Activity at human kappa opioid receptor expressed in CHO cells by [35S]GTPgammaS binding assay at 10 uM. It is filed as functional, cell-based. In outline: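 Membranes from CHO cells stably expressing human κ receptor (15 µg protein/tube), 12 compound concentrations, 60 min at 30 °C in Tris-HCl/MgCl2/NaCl/EGTA buffer pH 7.4 with 3 µM GDP and […] [35S]GTPγS. Filtration count, expressed as % stimulation over basal, giving Emax and EC50. […] At least 3 experiments in triplicate.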

Experiment [9] is described as follows: Displacement of [3H]naltrindole from human delta opioid receptor expressed in CHO cells.

Delta-type opioid receptor, sequence (P41143 whole entry): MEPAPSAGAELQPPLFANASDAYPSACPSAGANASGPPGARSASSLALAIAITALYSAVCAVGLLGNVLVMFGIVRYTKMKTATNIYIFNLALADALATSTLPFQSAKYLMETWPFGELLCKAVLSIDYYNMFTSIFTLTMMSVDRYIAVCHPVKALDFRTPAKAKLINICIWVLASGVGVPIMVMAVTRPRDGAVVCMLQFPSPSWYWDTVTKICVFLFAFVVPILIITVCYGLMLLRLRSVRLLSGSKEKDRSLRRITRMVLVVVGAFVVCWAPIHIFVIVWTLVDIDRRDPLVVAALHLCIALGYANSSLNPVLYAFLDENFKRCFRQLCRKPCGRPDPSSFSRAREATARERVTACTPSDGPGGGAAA
T1 sequence (P35372 whole entry): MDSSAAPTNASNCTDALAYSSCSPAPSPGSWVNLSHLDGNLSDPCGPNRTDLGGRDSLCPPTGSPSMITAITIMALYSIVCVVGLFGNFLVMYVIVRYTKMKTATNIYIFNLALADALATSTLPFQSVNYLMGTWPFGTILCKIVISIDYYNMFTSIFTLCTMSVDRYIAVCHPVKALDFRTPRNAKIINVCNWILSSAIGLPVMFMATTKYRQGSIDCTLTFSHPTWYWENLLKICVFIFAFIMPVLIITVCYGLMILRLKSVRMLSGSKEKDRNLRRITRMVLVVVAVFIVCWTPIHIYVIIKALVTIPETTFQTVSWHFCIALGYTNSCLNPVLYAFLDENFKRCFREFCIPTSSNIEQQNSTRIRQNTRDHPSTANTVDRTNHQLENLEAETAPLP
T2 sequence (P41145 whole entry): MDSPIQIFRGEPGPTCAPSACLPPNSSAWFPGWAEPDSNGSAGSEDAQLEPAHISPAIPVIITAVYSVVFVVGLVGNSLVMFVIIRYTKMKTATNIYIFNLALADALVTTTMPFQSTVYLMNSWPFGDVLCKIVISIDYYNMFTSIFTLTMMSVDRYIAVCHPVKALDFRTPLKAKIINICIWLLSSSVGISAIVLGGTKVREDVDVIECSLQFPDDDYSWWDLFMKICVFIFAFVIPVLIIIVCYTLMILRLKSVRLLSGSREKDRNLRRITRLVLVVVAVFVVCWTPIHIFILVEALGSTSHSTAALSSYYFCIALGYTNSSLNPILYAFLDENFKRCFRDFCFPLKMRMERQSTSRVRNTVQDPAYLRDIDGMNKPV

For the compound `Nc1ccc2c(c1)[C@@]13CCCC[C@H]1[C@@H](C2)N(CC1CCC1)CC3`, the values for the negative-log Ki (pKi) (at Mu-type opioid receptor [1]; in experiment [2]) were 8.43 and 8.74, respectively.
For `Oc1ccc2c(c1)[C@@]13CCCC[C@H]1[C@@H](C2)N(CC1CCC1)CC3`, the Activity result in experiment [3] (filed as agonist) was “Agonist”; on Mu-type opioid receptor [5] (filed as partial agonist), “Partial agonist”. Moreover, the Imax on Mu-type opioid receptor [4] is 50%.
As to `O=C(CCCCCCCCC(=O)Oc1ccc2c(c1)[C@]13CCCCC1[C@H](C2)N(CC1CCC1)CC3)Oc1ccc2c(c1)[C@]13CCCCC1[C@H](C2)N(CC1CCC1)CC3` (some centres not stated), the pKi on Mu-type opioid receptor [1] is 6.89; in experiment [6] it was 6.15; in [2], 6.89.
Consider `O=C(CCCCCCCCC(=O)Oc1ccc2c(c1)[C@@]13CCCCC1[C@@H](C2)N(CC1CCC1)CC3)Nc1ccc2c(c1)[C@@]13CCCCC1[C@@H](C2)N(CC1CCC1)CC3` (some centres not stated), for which the negative-log Ki (pKi) on Mu-type opioid receptor [1] was 9.19; in experiment [6], 7.92; in [2], 9.42. The Activity entry (in [3] (filed as partial agonist); on Mu-type opioid receptor [5] (filed as partial agonist)) was “Partial agonist” each time. For the same compound, the results for the negative logarithm of the EC50 (pEC50) (in experiment [7]; at Mu-type opioid receptor [4]) were 8.06 and 8.36, respectively. The Emax came out at 55% in experiment [7] and 56% on Mu-type opioid receptor [4]. This compound gave a pIC50 at Mu-type opioid receptor [4] of 6.82. The Imax on Mu-type opioid receptor [4] is 61%; in experiment [8] it was 65 µM.
Regarding `O=C(CCCCCCCCC(=O)Oc1ccc2c(c1)[C@@]13CCCCC1[C@@H](C2)N(CC1CCC1)CC3)Oc1ccccc1` (some centres not stated), the pKi at Mu-type opioid receptor [1] is 9.36; in experiment [6], 7.96; in experiment [2], 9.52. The Activity result (in experiment [3] (filed as agonist); at Mu-type opioid receptor [5] (filed as agonist)) was “Agonist” each time. Further, the results for the negative-log EC50 (pEC50) (in experiment [7]; on Mu-type opioid receptor [4]) were 8.42 and 8.29, respectively. The maximal response (Emax) worked out at 170% in experiment [7] and 93% at Mu-type opioid receptor [4].
Take `O=C(O)CCCCCCCCC(=O)Oc1ccc2c(c1)[C@@]13CCCCC1[C@@H](C2)N(CC1CCC1)CC3` (some centres not stated): the pKi is 9.15 at Mu-type opioid receptor [1], 7.74 in [6] and 9.54 in experiment [2]. The Activity entry (in [3] (filed as agonist); at Mu-type opioid receptor [5] (filed as agonist)) was “Agonist” each time. Moreover, the negative-log EC50 (pEC50) in experiment [7] was 8.55; on Mu-type opioid receptor [4], 8.52. Moreover, the values for the maximal response (Emax) (in experiment [7]; at Mu-type opioid receptor [4]) were 75% and 110%, respectively.
In the case of `C#CCN1CC[C@]23CCCC[C@H]2[C@H]1Cc1ccc(O)cc13`, the negative-log Ki (pKi) on Mu-type opioid receptor [1] is 11.52; in [2] it was 11.52; in [9], 9.21.
With `O=C(CCC(=O)Nc1ccc2c(c1)[C@@]13CCCCC1[C@@H](C2)N(CC1CCC1)CC3)Nc1ccc2c(c1)[C@@]13CCCCC1[C@@H](C2)N(CC1CCC1)CC3` (some centres not stated), the pKi on Mu-type opioid receptor [1] is 8.48; in experiment [2], 8.42.
Consider `O=C(CCCCCCCCC(=O)Oc1ccc2c(c1)[C@@]13CCCCC1[C@@H](C2)N(CC1CC1)CC3)Oc1ccc2c(c1)[C@@]13CCCCC1[C@@H](C2)N(CC1CCC1)CC3` (single isomer, unassigned; (-)), for which the negative-log Ki (pKi) at Mu-type opioid receptor [1] is 9.47; in experiment [6], 8.36; in [2], 9.64. Further, the Activity entry in experiment [3] (filed as agonist) was “Agonist”; at Mu-type opioid receptor [5] (filed as partial agonist), “Partial agonist”. In addition, the pEC50 is 8.60 in experiment [7] and 8.54 at Mu-type opioid receptor [4]. Moreover, the Emax in experiment [7] worked out at 110%; at Mu-type opioid receptor [4], 41%. In addition, at Mu-type opioid receptor [4], the pIC50 is 7.02. On Mu-type opioid receptor [4], this compound registered an Imax of 64%.
Consider `C[C@@H](NC(=O)[C@@H](N)Cc1ccc(O)cc1)C(=O)NCC(=O)N(C)[C@@H](Cc1ccccc1)C(=O)NCCO`, for which, on Mu-type opioid receptor [5] (filed as agonist), the Activity entry is “Agonist”.
On to `O=C(CCCCCCCCC(=O)Oc1ccc2c(c1)[C@@]13CCCCC1[C@@H](C2)N(C[C@@H]1CCCO1)CC3)Oc1ccc2c(c1)[C@@]13CCCCC1[C@@H](C2)N(C[C@@H]1CCCO1)CC3` (some centres not stated), for which the pKi on Mu-type opioid receptor [1] is 9.17; in experiment [6], 8.08; in experiment [2], 8.92. In addition, the Activity result in [3] (filed as agonist) was “Agonist”. Further, the results for the pEC50 (in experiment [7]; at Mu-type opioid receptor [4]) were 8.06 and 7.92, respectively. The figures for the Emax (in experiment [7]; on Mu-type opioid receptor [4]) were 140% and 69%, respectively. At Mu-type opioid receptor [4], the negative logarithm of the IC50 (pIC50) was 6.44. At Mu-type opioid receptor [4], this compound gave an Imax of 48%.
Turning to `Oc1ccc2c(c1)[C@]13CCCCC1[C@H](C2)N(CC1CC1)CC3` (single isomer, unassigned; (+)), in [6], the pKi is 7.89.
For `O=C(CCC(=O)Oc1ccc2c(c1)[C@@]13CCCCC1[C@@H](C2)N(CC1CCC1)CC3)Oc1ccc2c(c1)[C@@]13CCCCC1[C@@H](C2)N(CC1CCC1)CC3` (some centres not stated), the pKi was 9.80 on Mu-type opioid receptor [1], 8.03 in experiment [6] and 10.12 in experiment [2].
For `O=C(CCCCCCCCC(=O)Nc1ccc2c(c1)[C@@]13CCCCC1[C@@H](C2)N(CC1CCC1)CC3)Nc1ccc2c(c1)[C@@]13CCCCC1[C@@H](C2)N(CC1CCC1)CC3` (some centres not stated), in that order: 8.24, 7.42 and 8.12.
For `O=C(CCCCCCCCC(=O)Oc1ccc2c(c1)[C@]13CCCCC1[C@H](C2)N(CC1CCC1)CC3)Oc1ccc2c(c1)[C@@]13CCCCC1[C@@H](C2)N(CC1CCC1)CC3` (single isomer, unassigned; (+)), on Mu-type opioid receptor [1], the pKi is 8.66. Also, the pKi in experiment [6] was 7.64. The compound also had a pKi in experiment [2] of 8.92. Further, the Activity entry in [3] (filed as agonist) is “Agonist”. In experiment [7], the pEC50 is 8.10 and the maximal response (Emax) was 77%. At Mu-type opioid receptor [4], this compound had an Emax of 28%, a negative-log IC50 (pIC50) of 6.34 and an Imax of 71%.
On to `O=C(/C=C/C(=O)Nc1ccc2c(c1)[C@@]13CCCCC1[C@@H](C2)N(CC1CCC1)CC3)Nc1ccc2c(c1)[C@@]13CCCCC1[C@@H](C2)N(CC1CCC1)CC3` (some centres not stated), for which the pKi at Mu-type opioid receptor [1] is 7.89; in experiment [6], 6.80; in experiment [2], 8.14.
For the compound `O=C(/C=C/C(=O)Oc1ccc2c(c1)[C@@]13CCCC[C@H]1[C@@H](C2)N(CC1CCC1)CC3)Oc1ccc2c(c1)[C@@]13CCCC[C@H]1[C@@H](C2)N(CC1CCC1)CC3`, in experiment [2], the negative-log Ki (pKi) was 10.10.
Regarding `C#CCN1CC[C@]23CCCCC2[C@H]1Cc1ccc(OC(=O)CCCCCCCCC(=O)Oc2ccc4c(c2)[C@@]25CCCCC2[C@@H](C4)N(CC#C)CC5)cc13` (some centres not stated), the pKi on Mu-type opioid receptor [1] was 7.85; in experiment [6] it was 6.72; in experiment [2], 8.00.
Consider `O=C(/C=C/C=C/C(=O)Oc1ccc2c(c1)[C@@]13CCCCC1[C@@H](C2)N(CC1CCC1)CC3)Oc1ccc2c(c1)[C@@]13CCCCC1[C@@H](C2)N(CC1CCC1)CC3` (some centres not stated), for which the values for the pKi (at Mu-type opioid receptor [1]; in experiment [6]; in [2]) were 8.55, 7.55 and 9.21, respectively. Moreover, the Activity entry (in [3] (filed as agonist); at Mu-type opioid receptor [5] (filed as agonist)) was “Agonist” throughout. Further, the pEC50 was 7.77 in experiment [7] and 7.72 on Mu-type opioid receptor [4]. For the same compound, the Emax is 91% in [7] and 96% on Mu-type opioid receptor [4].
In the case of `CN1CC[C@]23c4c5ccc(OC(=O)CCCCCCCCC(=O)Oc6ccc7c(c6)[C@@]68CCCCC6[C@@H](C7)N(CC6CCC6)CC8)c4O[C@H]2[C@@H](O)C=C[C@H]3[C@H]1C5` (some centres not stated), the pKi was 9.66 on Mu-type opioid receptor [1], 8.41 in experiment [6] and 9.96 in [2]. Moreover, the Activity entry (in [3] (filed as agonist); on Mu-type opioid receptor [5] (filed as agonist)) was “Agonist” each time. Further, the figures for the pEC50 (in [7]; on Mu-type opioid receptor [4]) were 8.64 and 8.60, respectively. Besides, the Emax in [7] was found to be 150%; at Mu-type opioid receptor [4], 110%.
With `Oc1ccc2c(c1)[C@@]13CCCCC1[C@@H](C2)N(C[C@@H]1CCCO1)CC3` (some centres not stated), the pKi on Mu-type opioid receptor [1] is 11.00; in experiment [2] it was 9.82; in experiment [9], 9.57.
In the case of `Oc1ccc2c(c1)[C@]13CCCCC1[C@H](C2)N(CC1CCC1)CC3` (single isomer, unassigned; (+)), the pKi in experiment [6] is < 5.00; in experiment [2], 7.26.
On to `Oc1ccc2c(c1)[C@@]13CCCC[C@H]1[C@@H](C2)N(CC1CC1)CC3`, for which the Activity result on Mu-type opioid receptor [5] (filed as partial agonist) was “Partial agonist”.

For the origin of these results see ChEMBL document CHEMBL1148605, “Synthesis and preliminary in vitro investigation of bivalent ligands containing homo- and heterodimeric pharmacophores at mu, delta, and kappa opioid receptors” (J Med Chem, 2006).
